Here are results for one compound from ChEMBL document CHEMBL5260822, “Structure-based design and synthesis of 2,4-diaminopyrimidines as EGFR L858R/T790M selective inhibitors for NSCLC” (Eur J Med Chem, 2017).

Data set [1] can be described thus: Clearance in Sprague-Dawley rat at 1 mg/kg, iv and measured after 24 hrs by LC-MS/MS analysis. Format: ADME, organism-based. The following applies: in vivo.
Data set [2] has as its target Insulin-like growth factor 1 receptor (Homo sapiens) (UniProt P08069). Nature of the data set: Inhibition of IGF1R (unknown origin) at 1000 nM by DiscoverX KINOMEscan assay relative to control; values are per cent of control.
For data set [3], the system named is Epidermal growth factor receptor (Homo sapiens), P00533 [L858R,T790M]. Put plainly: Inhibition of EGFR phosphorylation in EGF-stimulated human NCI-H1975 cells harboring EGFR L858R/T790M double mutant at 0.1 to 100 nM and measured after 2 hrs by Western blot analysis. It is filed as cell-based. Conditions: dose 0.1-100 nM. The method, boiled down: (§1)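 Cells treated with compound for 2 h, then stimulated with EGF for 15 min and lysed. Lysates cleared at 12,000 × g (10 min, 4 °C), protein measured by Bradford assay, and equal amounts run on 8% SDS-PAGE and blotted to nitrocellulose. Probed for p-EGFR (Y1068), EGFR, p-ERK (T202/Y204), ERK, with tubulin or GAPDH as loading controls.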
On the technique in general: Immunoblotting shows a protein as a band on a membrane.

In data set [4] the target is T1, Epidermal growth factor receptor (Homo sapiens, UniProt P00533). Nature of the data set: Inhibition of wild type EGFR (unknown origin) expressed in baculovirus expression system by ELISA. For orientation: ELISA stands for enzyme-linked immunosorbent assay.
Data set [5] in a line: Volume of distribution at steady state in Sprague-Dawley rat at 1 mg/kg, iv and measured after 24 hrs by LC-MS/MS analysis. The following applies: in vivo, read-out: Vdss. It is filed as ADME, organism-based.
The test system of data set [6] is NCI-H1975. Put plainly: Antitumor activity against human NCI-H1975 cells harboring EGFR L858R/T790M mutant xenografted in BALB/c nude mouse assessed as tumor growth inhibition at 30 mg/kg, po for 18 days. Format: functional. The following applies: NCI-H1975, 432 h, time 18 day, read-out: TGI. An outline of the steps: (§2)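 H1975 cells (1 × 10^6 in 0.1 mL PBS) injected subcutaneously into the right flank of female nude mice. At mean tumor volume of about 100 mm3 (roughly 18 days), mice randomized, n = 6 per group, and dosed once daily for 18 days against a vehicle group. Tumor volume (0.5 × L × W²) measured every 2–3 days; tumors weighed at sacrifice. Data given as mean ± SEM.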
(In xenograft studies the graft and the host belong to different species.)

Data set [7] addresses Receptor tyrosine-protein kinase erbB-4 (Homo sapiens) (UniProt Q15303). Put plainly: Inhibition of ERBB4 (unknown origin) at 1000 nM by DiscoverX KINOMEscan assay relative to control; values are per cent of control.
The target of data set [8] is T1, Epidermal growth factor receptor. Nature of the data set: Inhibition of EGFR phosphorylation in EGF-stimulated human A-431 cells harboring wild type EGFR at 100 nM and measured after 2 hrs by Western blot analysis. It is filed as cell-based. An outline of the steps:
as §1

Data set [9] addresses Tyrosine-protein kinase JAK2 (Homo sapiens) (UniProt O60674). Nature of the data set: Inhibition of JAK2 (unknown origin) at 1000 nM by DiscoverX KINOMEscan assay relative to control; values are per cent of control.
The subject of data set [10] is Epidermal growth factor receptor (Homo sapiens), P00533 [L858R,T790M]. The following applies: NCI-H1975, dose 10.0 nM, time 2.0 hrs.
A short description of data set [11]: Cmax in Sprague-Dawley rat at 10 mg/kg, po and measured after 24 hrs by LC-MS/MS analysis. It is filed as ADME, organism-based. The arrangement: dose 10 mg/kg, time 24 hrs, route po. The following applies: in vivo. An outline of the steps:
(§3)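 Male Sprague–Dawley rats (190–220 g) dosed by oral gavage at 10 mg/kg in 5% DMSO / 95% HP-β-CD aqueous solution (20%); iv reference arm at 1 mg/kg. Blood sampled at 0.25, 0.5, 1, 2, 4, 6, 8 and 24 h, centrifuged (8000 × g, 6 min), and plasma quantified by LC–MS/MS.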

Data set [12] can be described thus: Cmax in Sprague-Dawley rat at 1 mg/kg, iv and measured after 24 hrs by LC-MS/MS analysis. Format: ADME, organism-based. The arrangement: dose 1 mg/kg, time 24 hrs, route iv. Conditions: in vivo.
Data set [13] deals with NCI-H1975. Put plainly: Antiproliferative activity against human NCI-H1975 cells harboring EGFR L858R/T790M double mutant assessed as inhibition of cell proliferation incubated for 72 hrs by sulforhodamine B colorimetric assay. It is filed as functional, cell-based. Conditions: NCI-H1975, 72 h.
For data set [14], the target named is ALK tyrosine kinase receptor (Homo sapiens) (UniProt Q9UM73). Put plainly: Inhibition of ALK (unknown origin) at 1000 nM by DiscoverX KINOMEscan assay relative to control; values are per cent of control.
The nature of data set [15]: Toxicity in BALB/c nude mouse xenografted with human NCI-H1975 cells harboring EGFR L858R/T790M mutant assessed as morphological changes in liver at 15 to 30 mg/kg, po for 18 days by hematoxylin and eosin staining based microscopic analysis. The following applies: in vivo, 432 h, dose 15-30 mg/kg, time 18 day. Format: organism-based. An outline of the steps:
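H1975 subcutaneous xenografts were grown in female BALB/cA nu/nu mice (n = 6 per group), dosed at 15 or 30 mg/kg/day for 18 days or with vehicle. At the end the mice were sacrificed. Heart, kidney and liver were harvested, processed and stained with hematoxylin and eosin for routine histological examination.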

Data set [16] concerns A-431. Nature of the data set: Antiproliferative activity against human A-431 cells harboring wild type EGFR assessed as inhibition of cell proliferation incubated for 72 hrs by sulforhodamine B colorimetric assay. It is filed as functional, cell-based. Conditions: A-431, 72 h.
Data set [17] can be described thus: Half life in Sprague-Dawley rat at 10 mg/kg, po and measured after 24 hrs by LC-MS/MS analysis. It is filed as ADME, organism-based. The following applies: in vivo. The method, boiled down:
as §3

In data set [18] the test system is NCI-H1975. Nature of the data set: Antitumor activity against human NCI-H1975 cells harboring EGFR L858R/T790M mutant xenografted in BALB/c nude mouse assessed as tumor growth inhibition at 15 mg/kg, po for 18 days. Conditions: NCI-H1975, 432 h, time 18 day, read-out: TGI. Format: functional. An outline of the steps:
as §2

The target of data set [19] is Insulin receptor (Homo sapiens) (UniProt P06213). Nature of the data set: Inhibition of INSR (unknown origin) at 1000 nM by DiscoverX KINOMEscan assay relative to control; values are per cent of control.

For orientation: clearance means the volume of plasma or blood freed of the substance per unit of time. A high value points to a high capacity for elimination. In general, residual activity refers to the share of the control activity or signal that is left under treatment. The low end stands for little activity left, the high end for much activity left. As usually defined, the IC50 is the concentration needed to halve the response being measured. The term Cmax denotes the maximum level reached in the sampled fluid or tissue. Usually half-life stands for the time needed for the level to fall by half in the phase considered. A higher half-life goes with slow loss.

Calls of active or inactive are those of the source.

Epidermal growth factor receptor (Homo sapiens), P00533 [L858R,T790M], sequence (P00533 whole entry T790M/L858R, looked up): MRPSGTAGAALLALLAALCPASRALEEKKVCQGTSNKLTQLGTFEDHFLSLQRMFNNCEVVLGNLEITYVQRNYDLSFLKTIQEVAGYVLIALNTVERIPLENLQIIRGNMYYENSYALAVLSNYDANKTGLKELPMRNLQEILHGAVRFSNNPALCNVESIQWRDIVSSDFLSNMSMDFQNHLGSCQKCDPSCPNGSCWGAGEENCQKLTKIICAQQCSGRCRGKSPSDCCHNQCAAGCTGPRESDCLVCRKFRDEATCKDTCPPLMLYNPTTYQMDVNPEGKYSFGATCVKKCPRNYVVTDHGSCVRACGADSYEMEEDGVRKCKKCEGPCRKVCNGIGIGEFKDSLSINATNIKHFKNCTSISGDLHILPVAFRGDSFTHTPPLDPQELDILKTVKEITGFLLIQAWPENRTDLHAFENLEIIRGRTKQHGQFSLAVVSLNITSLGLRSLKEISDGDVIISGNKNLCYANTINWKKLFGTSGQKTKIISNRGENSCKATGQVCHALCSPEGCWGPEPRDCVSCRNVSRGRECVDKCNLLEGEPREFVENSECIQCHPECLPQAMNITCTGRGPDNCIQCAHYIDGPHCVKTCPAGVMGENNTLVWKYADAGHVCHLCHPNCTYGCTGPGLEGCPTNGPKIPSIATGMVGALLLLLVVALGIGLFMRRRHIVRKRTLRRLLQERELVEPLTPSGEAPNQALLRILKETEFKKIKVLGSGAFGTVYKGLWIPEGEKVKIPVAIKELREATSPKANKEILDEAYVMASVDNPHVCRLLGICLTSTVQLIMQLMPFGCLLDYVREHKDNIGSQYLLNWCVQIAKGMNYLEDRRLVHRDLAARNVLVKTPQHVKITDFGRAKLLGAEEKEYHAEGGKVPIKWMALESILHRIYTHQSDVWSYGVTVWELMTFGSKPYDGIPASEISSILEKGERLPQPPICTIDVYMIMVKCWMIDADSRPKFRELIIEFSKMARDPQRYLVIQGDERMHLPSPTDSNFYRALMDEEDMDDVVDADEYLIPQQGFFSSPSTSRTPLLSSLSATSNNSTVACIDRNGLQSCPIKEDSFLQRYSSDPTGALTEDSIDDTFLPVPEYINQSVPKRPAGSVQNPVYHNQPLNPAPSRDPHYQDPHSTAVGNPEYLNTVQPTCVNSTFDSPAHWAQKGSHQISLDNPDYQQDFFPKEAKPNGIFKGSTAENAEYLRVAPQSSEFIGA
T1 sequence (P00533 whole entry): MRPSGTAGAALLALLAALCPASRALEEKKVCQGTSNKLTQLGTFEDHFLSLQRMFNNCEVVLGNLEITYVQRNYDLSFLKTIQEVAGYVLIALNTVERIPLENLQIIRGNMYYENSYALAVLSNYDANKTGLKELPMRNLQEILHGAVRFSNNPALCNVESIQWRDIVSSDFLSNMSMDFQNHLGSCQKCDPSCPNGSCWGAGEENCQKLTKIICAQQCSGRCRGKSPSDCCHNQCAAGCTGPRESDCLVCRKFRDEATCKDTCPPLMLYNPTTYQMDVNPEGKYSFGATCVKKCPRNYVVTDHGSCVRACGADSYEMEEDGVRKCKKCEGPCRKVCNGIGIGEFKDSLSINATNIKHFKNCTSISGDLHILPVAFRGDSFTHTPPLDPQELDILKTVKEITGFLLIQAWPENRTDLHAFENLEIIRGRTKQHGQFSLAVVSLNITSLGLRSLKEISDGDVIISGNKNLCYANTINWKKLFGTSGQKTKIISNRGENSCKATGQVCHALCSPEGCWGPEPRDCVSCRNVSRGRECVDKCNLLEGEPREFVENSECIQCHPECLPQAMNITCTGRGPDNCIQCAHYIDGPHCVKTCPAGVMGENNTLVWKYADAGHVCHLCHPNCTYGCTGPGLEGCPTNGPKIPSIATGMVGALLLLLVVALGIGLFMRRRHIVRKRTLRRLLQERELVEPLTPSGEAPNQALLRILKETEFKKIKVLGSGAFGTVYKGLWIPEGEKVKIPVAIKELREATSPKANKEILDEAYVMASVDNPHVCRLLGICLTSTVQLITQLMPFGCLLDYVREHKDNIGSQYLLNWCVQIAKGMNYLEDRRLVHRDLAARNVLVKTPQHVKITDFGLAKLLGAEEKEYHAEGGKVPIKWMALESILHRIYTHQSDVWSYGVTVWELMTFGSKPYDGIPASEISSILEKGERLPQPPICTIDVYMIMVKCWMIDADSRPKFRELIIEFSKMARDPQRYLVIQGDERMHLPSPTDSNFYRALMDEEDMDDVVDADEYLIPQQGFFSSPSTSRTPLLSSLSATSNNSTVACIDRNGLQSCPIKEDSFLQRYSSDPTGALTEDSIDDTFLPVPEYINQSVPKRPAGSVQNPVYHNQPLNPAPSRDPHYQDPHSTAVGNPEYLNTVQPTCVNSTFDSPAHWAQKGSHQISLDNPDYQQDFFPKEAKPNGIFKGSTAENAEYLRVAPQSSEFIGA
Receptor tyrosine-protein kinase erbB-4 (Homo sapiens), sequence (Q15303 whole entry): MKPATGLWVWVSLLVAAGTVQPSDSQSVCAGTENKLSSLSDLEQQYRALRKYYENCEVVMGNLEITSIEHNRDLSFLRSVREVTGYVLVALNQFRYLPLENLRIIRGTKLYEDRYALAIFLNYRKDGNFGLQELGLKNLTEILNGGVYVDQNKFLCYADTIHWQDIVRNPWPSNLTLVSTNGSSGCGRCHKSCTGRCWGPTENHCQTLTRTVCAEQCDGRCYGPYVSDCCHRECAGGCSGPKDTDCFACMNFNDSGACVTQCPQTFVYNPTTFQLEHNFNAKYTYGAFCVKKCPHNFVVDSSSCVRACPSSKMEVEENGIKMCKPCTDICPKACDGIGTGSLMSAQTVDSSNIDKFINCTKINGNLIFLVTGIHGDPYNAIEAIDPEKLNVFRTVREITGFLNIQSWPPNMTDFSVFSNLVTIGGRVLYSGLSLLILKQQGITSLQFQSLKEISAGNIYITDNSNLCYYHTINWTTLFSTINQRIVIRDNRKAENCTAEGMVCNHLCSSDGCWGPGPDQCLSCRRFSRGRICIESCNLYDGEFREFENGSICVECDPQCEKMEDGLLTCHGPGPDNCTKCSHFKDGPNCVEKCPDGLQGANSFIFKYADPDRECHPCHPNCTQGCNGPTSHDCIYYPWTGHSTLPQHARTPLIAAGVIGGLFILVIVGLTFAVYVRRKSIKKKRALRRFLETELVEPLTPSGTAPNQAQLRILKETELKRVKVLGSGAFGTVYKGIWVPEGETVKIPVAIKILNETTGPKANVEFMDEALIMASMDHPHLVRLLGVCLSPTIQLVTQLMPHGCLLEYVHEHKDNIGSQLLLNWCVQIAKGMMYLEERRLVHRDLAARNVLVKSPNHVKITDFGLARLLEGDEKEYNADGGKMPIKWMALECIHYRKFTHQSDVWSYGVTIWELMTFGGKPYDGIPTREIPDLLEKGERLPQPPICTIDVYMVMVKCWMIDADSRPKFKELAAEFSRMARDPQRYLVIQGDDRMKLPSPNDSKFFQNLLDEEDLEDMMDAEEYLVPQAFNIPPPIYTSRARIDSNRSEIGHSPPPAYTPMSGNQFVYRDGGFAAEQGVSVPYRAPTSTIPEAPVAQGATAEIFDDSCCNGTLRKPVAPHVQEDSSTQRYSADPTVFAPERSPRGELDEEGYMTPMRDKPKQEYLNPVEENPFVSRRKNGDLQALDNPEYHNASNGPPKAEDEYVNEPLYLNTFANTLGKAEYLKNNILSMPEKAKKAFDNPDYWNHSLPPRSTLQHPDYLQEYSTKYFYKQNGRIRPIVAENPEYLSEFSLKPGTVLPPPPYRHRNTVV
Insulin receptor (Homo sapiens), sequence (P06213 28-758 limits assumed): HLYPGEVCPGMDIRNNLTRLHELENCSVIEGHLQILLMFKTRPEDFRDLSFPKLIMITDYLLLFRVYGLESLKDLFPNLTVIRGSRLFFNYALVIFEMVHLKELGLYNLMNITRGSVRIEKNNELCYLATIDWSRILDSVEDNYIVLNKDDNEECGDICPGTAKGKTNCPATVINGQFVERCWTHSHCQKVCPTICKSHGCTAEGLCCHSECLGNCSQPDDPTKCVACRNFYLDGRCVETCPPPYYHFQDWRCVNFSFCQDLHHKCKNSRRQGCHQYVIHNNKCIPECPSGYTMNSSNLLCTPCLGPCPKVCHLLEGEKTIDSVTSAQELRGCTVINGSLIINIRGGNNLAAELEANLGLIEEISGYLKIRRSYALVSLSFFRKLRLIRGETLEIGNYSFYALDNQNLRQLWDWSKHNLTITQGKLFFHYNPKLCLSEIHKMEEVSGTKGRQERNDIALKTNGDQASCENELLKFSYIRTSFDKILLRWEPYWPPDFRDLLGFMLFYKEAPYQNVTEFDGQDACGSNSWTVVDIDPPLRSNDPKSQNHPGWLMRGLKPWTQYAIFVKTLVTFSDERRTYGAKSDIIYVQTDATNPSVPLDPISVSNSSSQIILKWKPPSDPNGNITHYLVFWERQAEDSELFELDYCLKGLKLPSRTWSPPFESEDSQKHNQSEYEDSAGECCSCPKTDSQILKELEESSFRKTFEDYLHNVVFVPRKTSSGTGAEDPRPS
Insulin receptor (Homo sapiens), sequence (P06213 763-1382 limits assumed): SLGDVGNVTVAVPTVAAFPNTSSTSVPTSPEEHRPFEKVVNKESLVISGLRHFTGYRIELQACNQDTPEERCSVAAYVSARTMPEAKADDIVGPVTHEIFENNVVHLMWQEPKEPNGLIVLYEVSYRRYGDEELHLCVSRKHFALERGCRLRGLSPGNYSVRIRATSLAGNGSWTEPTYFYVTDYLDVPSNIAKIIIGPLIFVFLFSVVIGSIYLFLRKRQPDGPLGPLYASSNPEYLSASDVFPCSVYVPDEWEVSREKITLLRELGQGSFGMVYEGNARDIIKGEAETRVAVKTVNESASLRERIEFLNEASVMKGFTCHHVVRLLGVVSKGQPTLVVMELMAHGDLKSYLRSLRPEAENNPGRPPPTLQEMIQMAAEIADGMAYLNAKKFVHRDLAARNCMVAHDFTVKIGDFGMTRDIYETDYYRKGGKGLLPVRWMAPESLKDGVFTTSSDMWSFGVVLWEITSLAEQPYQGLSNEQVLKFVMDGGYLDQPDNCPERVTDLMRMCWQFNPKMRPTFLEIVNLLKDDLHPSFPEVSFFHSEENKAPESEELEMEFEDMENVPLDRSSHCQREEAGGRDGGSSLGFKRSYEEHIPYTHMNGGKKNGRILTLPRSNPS

With `C=CC(=O)Nc1cc(Nc2ncc(Br)c(Nc3ccc4ccn(C)c4c3)n2)c(OC)cc1N1CCN(C)CC1`, the clearance in data set [1] is 32.6 mL/min/kg. In addition, the residual activity was over 35% in [2]; under 10% in data set [7]; under 10% in data set [9]; under 10% in data set [14]; under 10% in [19]. Besides, in [3], the inhibition entry is “Dose-Dependent Effect”. For the same compound, the IC50 came to 280 nM in data set [4], 184 nM in [13] and 1690 nM in data set [16]. In addition, in data set [5], the Vd stood at 6.56 L/kg. Besides, the inhibition in vivo at 30 mg/kg in data set [6] came to 86%. Also, the inhibition result in data set [8] was “inactive”. The inhibition result in data set [10] is “Active”. For the same compound, the Cmax in data set [11] stood at 636 ng/mL; in data set [12], 235 ng/mL. Also, in data set [15], the Activity result is listed as “Non-Toxic”. Moreover, the half-life in data set [17] was 3.25 h. For the same compound, the inhibition in vivo at 15 mg/kg in data set [18] was determined as 62%.
